Assay results reported in ChEMBL document CHEMBL3992547, “Antimicrobial activity of rhodanine-3-acetic acid derivatives” (Bioorg Med Chem, 2017).
Calls of active or inactive are those of the source.

Experiments:
[1] = system: Mycobacterium tuberculosis; experiment: Antimycobacterial activity against Mycobacterium tuberculosis H37Rv 331/88 measured after 14 days by micromethod; assay type: functional; conditions: H37Rv 331/88, 336 h
[2] = system: Mycobacterium tuberculosis; experiment: Antimycobacterial activity against Mycobacterium tuberculosis H37Rv 331/88 measured after 21 days by micromethod; assay type: functional; conditions: H37Rv 331/88, 504 h
[3] = system: Mycobacterium avium; experiment: Antimycobacterial activity against Mycobacterium avium 330/88 measured after 14 days by micromethod; assay type: functional; conditions: 330/88, 336 h
[4] = system: Mycobacterium avium; experiment: Antimycobacterial activity against Mycobacterium avium 330/88 measured after 21 days by micromethod; assay type: functional; conditions: 330/88, 504 h
[5] = system: Mycobacterium kansasii; experiment: Antimycobacterial activity against Mycobacterium kansasii isolate 235/80 after 7 days by micromethod; assay type: functional; conditions: isolate 235/80, 168 h
[6] = system: Mycobacterium kansasii; experiment: Antimycobacterial activity against Mycobacterium kansasii isolate 235/80 after 14 days by micromethod; assay type: functional; conditions: isolate 235/80, 336 h
[7] = system: Mycobacterium kansasii; experiment: Antimycobacterial activity against Mycobacterium kansasii isolate 235/80 after 21 days by micromethod; assay type: functional; conditions: isolate 235/80, 504 h
[8] = system: Mycobacterium kansasii; experiment: Antimycobacterial activity against Mycobacterium kansasii isolate 6509/96 after 7 days by micromethod; assay type: functional; conditions: isolate 6509/96, 168 h
[9] = system: Mycobacterium kansasii; experiment: Antimycobacterial activity against Mycobacterium kansasii isolate 6509/96 after 14 days by micromethod; assay type: functional; conditions: isolate 6509/96, 336 h
[10] = system: Mycobacterium kansasii; experiment: Antimycobacterial activity against Mycobacterium kansasii isolate 6509/96 after 21 days by micromethod; assay type: functional; conditions: isolate 6509/96, 504 h
[11] = Solubility of the compound in Sula's semisynthetic medium up to 1 mM; assay type: physicochemical
[12] = system: Staphylococcus aureus; experiment: Antibacterial activity against Staphylococcus aureus CCM 4516/08 incubated for 24 hrs under dark condition by microdilution broth assay; assay type: functional; conditions: CCM 4516/08, 24 h
In short: (§1)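 Broth microdilution per M07-A07, modified, in Mueller-Hinton broth adjusted to pH 7.4 (±0.2). Inoculum is prepared in sterile water to McFarland 0.5 (1.5 × 10⁸ CFU/mL). Plates are incubated in the dark at 35 °C in humid air. MIC is read after 24 and 48 h as at least 95% growth reduction versus control (IC₉₅).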

[13] = system: Staphylococcus aureus; experiment: Antibacterial activity against Staphylococcus aureus CCM 4516/08 incubated for 48 hrs under dark condition by microdilution broth assay; assay type: functional; conditions: CCM 4516/08, 48 h; in short: as §1
[14] = system: Staphylococcus aureus; experiment: Antibacterial activity against methicillin-resistant Staphylococcus aureus H 5996/08 incubated for 24 hrs under dark condition by microdilution broth assay; assay type: functional; conditions: H 5996/08, 24 h
In short: (§2)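 Microdilution broth method modified per M07-A07, in Mueller-Hinton broth adjusted to pH 7.4 (±0.2). Inoculum made in sterile water to 0.5 McFarland (1.5 × 10⁸ CFU/mL). Plates incubated in the dark at 35 °C in a humid atmosphere, with reads at 24 and 48 h. MIC taken as at least 95% growth reduction (IC₉₅) versus control.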

[15] = system: Staphylococcus aureus; experiment: Antibacterial activity against methicillin-resistant Staphylococcus aureus H 5996/08 incubated for 48 hrs under dark condition by microdilution broth assay; assay type: functional; conditions: H 5996/08, 48 h; in short: as §2
[16] = system: Staphylococcus epidermidis; experiment: Antibacterial activity against Staphylococcus epidermidis H 6966/08 incubated for 24 hrs under dark condition by microdilution broth assay; assay type: functional; conditions: H 6966/08, 24 h; in short: as §1
[17] = system: Staphylococcus epidermidis; experiment: Antibacterial activity against Staphylococcus epidermidis H 6966/08 incubated for 48 hrs under dark condition by microdilution broth assay; assay type: functional; conditions: H 6966/08, 48 h; in short: as §1
[18] = system: Escherichia coli; experiment: Antibacterial activity against Escherichia coli CCM 4517 incubated for 24 hrs under dark condition by microdilution broth assay; assay type: functional; conditions: CCM 4517, 24 h; in short: as §1
[19] = system: Escherichia coli; experiment: Antibacterial activity against Escherichia coli CCM 4517 incubated for 48 hrs under dark condition by microdilution broth assay; assay type: functional; conditions: CCM 4517, 48 h; in short: as §1
[20] = system: Klebsiella pneumoniae; experiment: Antibacterial activity against Klebsiella pneumoniae D 11750/08 up to 500 uM incubated for 24 to 48 hrs under dark condition by microdilution broth assay; assay type: functional; in short: as §1
[21] = system: Klebsiella pneumoniae; experiment: Antibacterial activity against ESBL positive Klebsiella pneumoniae J 14368/08 up to 500 uM incubated for 24 to 48 hrs under dark condition by microdilution broth assay; assay type: functional; in short: as §1
[22] = system: Pseudomonas aeruginosa; experiment: Antibacterial activity against Pseudomonas aeruginosa CCM 1961 up to 500 uM incubated for 24 to 48 hrs under dark condition by microdilution broth assay; assay type: functional; in short: as §1
[23] = system: Candida albicans; experiment: Antifungal activity against Candida albicans ATCC 44859 after 24 hrs by microdilution broth assay; assay type: functional; conditions: ATCC 44859, 24 h
In short: (§3)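 Broth microdilution per CLSI M27-A3 and M38-A2 in RPMI 1640 with glutamine, buffered to pH 7.0 with MOPS. Compounds are diluted in DMSO. Final inoculum is 5 × 10³ CFU/mL for yeasts and 0.5–5 × 10⁴ CFU/mL for moulds. Plates are incubated in the dark at 35 °C in humid air and read visually and/or at 540 nm after 24 and 48 h. MIC is ≥80% growth reduction (IC₈₀) for yeasts and ≥50% (IC₅₀) for filamentous fungi.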

[24] = system: Candida albicans; experiment: Antifungal activity against Candida albicans ATCC 44859 after 48 hrs by microdilution broth assay; assay type: functional; conditions: ATCC 44859, 48 h; in short: as §3
[25] = system: Candida tropicalis; experiment: Antifungal activity against Candida tropicalis 156 after 24 hrs by microdilution broth assay; assay type: functional; conditions: Candida tropicalis, 156, 24 h; in short: as §3
[26] = system: Candida tropicalis; experiment: Antifungal activity against Candida tropicalis 156 after 48 hrs by microdilution broth assay; assay type: functional; conditions: Candida tropicalis, 156, 48 h; in short: as §3
[27] = system: Nakaseomyces glabratus; experiment: Antifungal activity against Candida glabrata 20/I after 24 hrs by microdilution broth assay; assay type: functional; in short: as §3
[28] = system: Nakaseomyces glabratus; experiment: Antifungal activity against Candida glabrata 20/I after 48 hrs by microdilution broth assay; assay type: functional; in short: as §3
[29] = system: Trichosporon asahii; experiment: Antifungal activity against Trichosporon asahii 1188 after 24 hrs by microdilution broth assay; assay type: functional; conditions: Trichosporon asahii, 1188, 24 h; in short: as §3
[30] = system: Trichosporon asahii; experiment: Antifungal activity against Trichosporon asahii 1188 after 48 hrs by microdilution broth assay; assay type: functional; conditions: Trichosporon asahii, 1188, 48 h; in short: as §3
[31] = system: Aspergillus fumigatus; experiment: Antifungal activity against Aspergillus fumigatus 231 after 24 hrs by microdilution broth assay; assay type: functional; conditions: Aspergillus fumigatus, 231, 24 h; in short: as §3
[32] = system: Aspergillus fumigatus; experiment: Antifungal activity against Aspergillus fumigatus 231 after 48 hrs by microdilution broth assay; assay type: functional; conditions: Aspergillus fumigatus, 231, 48 h; in short: as §3
[33] = system: Trichophyton mentagrophytes; experiment: Antifungal activity against Trichophyton mentagrophytes 445 after 72 hrs by microdilution broth assay; assay type: functional; conditions: Trichophyton mentagrophytes, 445, 72 h
In short: (§4)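 Broth microdilution per CLSI M38-A2 in RPMI 1640 with glutamine, buffered to pH 7.0 with MOPS, with DMSO as diluent. Final inoculum is 0.5–5 × 10⁴ CFU/mL. Plates are incubated in the dark at 35 °C in humid air and read visually and/or at 540 nm after 72 and 120 h. MIC is at least 50% growth reduction versus control.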

[34] = system: Trichophyton mentagrophytes; experiment: Antifungal activity against Trichophyton mentagrophytes 445 after 120 hrs by microdilution broth assay; assay type: functional; conditions: Trichophyton mentagrophytes, 445, 120 h; in short: as §4
[35] = system: Pichia kudriavzevii; experiment: Antifungal activity against Candida krusei E28 after 24 to 48 hrs hrs by microdilution broth assay; assay type: functional; in short: as §3
[36] = system: Lichtheimia corymbifera; experiment: Antifungal activity against Absidia corymbifera 272 after 24 to 48 hrs hrs by microdilution broth assay; assay type: functional; in short: as §3
[37] = system: Enterococcus; experiment: Antibacterial activity against Enterococcus sp. J 14365/08 incubated for 24 hrs under dark condition by microdilution broth assay; conditions: J 14365/08, 24 h
[38] = system: Enterococcus; experiment: Antibacterial activity against Enterococcus sp. J 14365/08 incubated for 48 hrs under dark condition by microdilution broth assay; conditions: J 14365/08, 48 h

CC(=O)Oc1ccccc1/C=C1\SC(=S)N(CC(=O)O)C1=O
31.2 µM: MIC95 [16] | MIC95 [17]
500 µM: MIC50 [34]
Soluble: solubility [11]
32 µM: MIC [1] | MIC [2]
62.5 µM: MIC [3] | MIC [4] | MIC [5] | MIC [6] | MIC [7] | MIC [8] | MIC [9] | MIC [10] | MIC95 [12] | MIC95 [13] | MIC95 [14] | MIC95 [15] | MIC95 [37]
inactive: Activity [20] | Activity [21] | Activity [22] | Activity [35] | Activity [36]
250 µM: MIC50 [33]
125 µM: MIC95 [38]
> 500 µM: MIC95 [18] | MIC95 [19] | MIC80 [23] | MIC80 [24] | MIC80 [25] | MIC80 [26] | MIC80 [27] | MIC80 [28] | MIC80 [29] | MIC80 [30] | MIC50 [31] | MIC50 [32]

O=C(CN1C(=O)CSC1=S)Oc1ccc([N+](=O)[O-])cc1
inactive: Activity [20] | Activity [21] | Activity [22] | Activity [35] | Activity [36]
500 µM: MIC [1] | MIC [2] | MIC [5] | MIC [6] | MIC [8] | MIC [9] | MIC [10] | MIC95 [13] | MIC95 [14] | MIC95 [15] | MIC95 [16] | MIC95 [17] | MIC50 [31] | MIC95 [37] | MIC95 [38]
Soluble: solubility [11]
> 500 µM: MIC95 [18] | MIC95 [19] | MIC80 [23] | MIC80 [24] | MIC80 [25] | MIC80 [26] | MIC80 [27] | MIC80 [28] | MIC80 [29] | MIC80 [30] | MIC50 [32]
250 µM: MIC95 [12] | MIC50 [34]
1000 µM: MIC [3] | MIC [4] | MIC [7]
125 µM: MIC50 [33]

O=C(CN1C(=O)CSC1=S)Nc1ccccc1
> 1000 µM: MIC [4]
1000 µM: MIC [1] | MIC [2] | MIC [3] | MIC [5] | MIC [6] | MIC [7] | MIC [8] | MIC [9] | MIC [10]
inactive: Activity [20] | Activity [21] | Activity [22] | Activity [35] | Activity [36]
Soluble: solubility [11]
500 µM: MIC95 [12] | MIC95 [13] | MIC95 [16] | MIC95 [17] | MIC80 [25] | MIC80 [26] | MIC95 [37] | MIC95 [38]
> 500 µM: MIC95 [14] | MIC95 [15] | MIC95 [18] | MIC95 [19] | MIC80 [23] | MIC80 [24] | MIC80 [27] | MIC80 [28] | MIC80 [29] | MIC80 [30] | MIC50 [31] | MIC50 [32] | MIC50 [33] | MIC50 [34]
